Data taken from ChEMBL document CHEMBL1158795 (J Nat Prod, 2005).
Activity calls are given as the source filed them. The rule behind the calls is not given here.

Columns and labels:
[1] = biological target: T1, Hypoxia inducible factors; HIF-1-alpha, HIF-2-alpha (Homo sapiens, UniProt Q16665+Q99814); assay: Inhibition of hypoxia-induced HIF1 activation in human T47D cells upto 10 uM by luciferase reporter gene assay; type: cell-based
Summary of the method: (§1)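 T47D cells transiently co-transfected with pTK-HRE3-luc and pRL-TK control, preincubated with compounds 30 min at 37 °C, then hypoxia (1% O2/94% N2/5% CO2) 16 h. Firefly luciferase activity normalized to Renilla, expressed as % inhibition versus induced control. Representative experiment, quadruplicate.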

T47D [2] = assay: Inhibition of hypoxia-induced secreted VEGF expression in human T47D cells at 0.3 uM after 16 by ELISA; type: functional, cell-based
Summary of the method: (§2)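 T47D cells given compound before hypoxia (1% O2, 16 h). Secreted VEGF protein in conditioned media measured by modified human VEGF ELISA and compared with normoxic control level.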

[3] = biological target: T1, Hypoxia inducible factors; HIF-1-alpha, HIF-2-alpha; assay: Inhibition of hypoxia-induced HIF1 activation in human T47D cells upto 30 uM after 16 hrs by luciferase reporter gene assay; type: cell-based; summary of the method: as §1
T47D [4] = assay: Inhibition of hypoxia-induced secreted VEGF expression in human T47D cells at 1 uM after 16 by ELISA; type: functional, cell-based; summary of the method: as §2
[5] = biological target: Aryl hydrocarbon receptor nuclear translocator (Homo sapiens) (UniProt P27540); assay: Inhibition of hypoxia-induced HIF1beta activation in human T47D cells at 0.3 uM after 4 hrs by Western blotting; type: cell-based
Summary of the method: (§3)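 T47D cells exposed to compound 30 min, then hypoxia (1% O2/94% N2/5% CO2) 4 h. Nuclear extracts prepared; HIF-1α probed by Western blot with monoclonal antibody, membrane stripped and reprobed for HIF-1β with monoclonal anti-HIF-1β antibody.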

[6] = biological target: Aryl hydrocarbon receptor nuclear translocator (Homo sapiens) (UniProt P27540); assay: Inhibition of hypoxia-induced HIF1beta activation in human T47D cells at 10 uM after 4 hrs by Western blotting; type: cell-based; summary of the method: as §3
[7] = biological target: T1, Hypoxia inducible factors; HIF-1-alpha, HIF-2-alpha; assay: Inhibition of hypoxia-induced HIF1 activation in human HeLa cells by luciferase reporter gene assay; type: cell-based
[8] = Inhibition of luciferase expression in TNT T7 coupled reticulocyte lysate system at 10 uM; type: functional
Summary of the method: (§4)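 Cell-free luciferase expression from Luciferase T7 Control DNA using TNT T7 coupled reticulocyte lysate transcription/translation. Compounds present during reaction; luciferase activity expressed as percentage of untreated control.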

T47D [9] = assay: Inhibition of hypoxia-induced VEGF expression in human T47D cells at 10 uM after 16 hrs by ELISA; type: cell-based
Summary of the method: (§5)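 T47D cells given compound for 30 min before hypoxia (1% O2) for 16 h. VEGF protein in cell lysates measured by ELISA, normalized to cellular protein. Representative experiment in triplicate; significance p < 0.05 versus untreated control.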

T47D [10] = assay: Inhibition of hypoxia-induced secreted VEGF expression in human T47D cells at 10 uM after 16 by ELISA relative to normoxic control; type: functional; summary of the method: as §2
[11] = Inhibition of luciferase expression in TNT T7 coupled reticulocyte lysate system at 0.3 uM; type: functional; summary of the method: as §4
T47D [12] = assay: Inhibition of hypoxia-induced VEGF expression in human T47D cells at 0.3 uM after 16 hrs by ELISA; type: cell-based; summary of the method: as §5
T47D [13] = assay: Inhibition of VEGF protein expression in human T47D cells at 0.3 uM; type: functional
Summary of the method: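 T47D breast carcinoma cells in DMEM/F12 with 10% FBS, 37 °C. Compound added 30 min before hypoxia (1% O2/94% N2/5% CO2, 16 h). Cell lysate VEGF measured by ELISA and normalised to cellular protein. Secreted VEGF in conditioned medium measured by modified ELISA. Compared with untreated control; one representative experiment in triplicate; significance p < 0.05.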

T47D [14] = assay: Inhibition of hypoxia-induced secreted VEGF expression in human T47D cells at 3 uM after 16 by ELISA relative to normoxic control; type: functional; summary of the method: as §2
T47D [15] = assay: Inhibition of hypoxia-induced VEGF expression in human T47D cells at 3 uM after 16 hrs by ELISA; type: cell-based; summary of the method: as §5
[16] = biological target: T1, Hypoxia inducible factors; HIF-1-alpha, HIF-2-alpha; assay: Inhibition of hypoxia-induced HIF1 activation in human T47D cells after 16 hrs by luciferase reporter gene assay; type: cell-based
T47D [17] = assay: Inhibition of hypoxia-induced VEGF expression in human T47D cells at 1 uM after 16 hrs by ELISA; type: cell-based; summary of the method: as §5

Aryl hydrocarbon receptor nuclear translocator (Homo sapiens), sequence (P27540 whole entry): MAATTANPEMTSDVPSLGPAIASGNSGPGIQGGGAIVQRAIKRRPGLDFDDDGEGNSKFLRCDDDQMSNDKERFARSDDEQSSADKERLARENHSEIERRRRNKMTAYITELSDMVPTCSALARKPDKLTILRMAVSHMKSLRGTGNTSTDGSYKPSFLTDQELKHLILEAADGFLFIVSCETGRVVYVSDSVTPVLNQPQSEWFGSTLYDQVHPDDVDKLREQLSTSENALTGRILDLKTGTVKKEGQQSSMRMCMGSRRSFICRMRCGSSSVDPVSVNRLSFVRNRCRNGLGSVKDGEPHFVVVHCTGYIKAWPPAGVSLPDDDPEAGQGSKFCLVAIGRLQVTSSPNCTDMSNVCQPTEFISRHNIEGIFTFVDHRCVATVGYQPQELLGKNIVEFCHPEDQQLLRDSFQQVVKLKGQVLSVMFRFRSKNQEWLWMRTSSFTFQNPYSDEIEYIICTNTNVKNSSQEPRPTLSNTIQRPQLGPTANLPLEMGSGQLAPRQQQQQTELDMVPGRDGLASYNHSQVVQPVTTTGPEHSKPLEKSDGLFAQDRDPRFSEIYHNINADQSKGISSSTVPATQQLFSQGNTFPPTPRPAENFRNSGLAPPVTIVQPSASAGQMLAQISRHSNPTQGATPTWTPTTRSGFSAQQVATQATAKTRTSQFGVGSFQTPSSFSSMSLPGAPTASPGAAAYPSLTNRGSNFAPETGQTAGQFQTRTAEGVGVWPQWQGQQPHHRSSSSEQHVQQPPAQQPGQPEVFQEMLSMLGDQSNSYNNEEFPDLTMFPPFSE

SMILES	Activity [1]	Activity (T47D [2])	Activity [3]	Activity (T47D [4])	Activity [5]	Activity [6]	IC50 [7] [nM]	Activity [8]	Activity (T47D [9])	inhibition at 10 µM (T47D [10]) [%]	Activity [11]	inhibition (T47D [12]) [%]	Activity (T47D [13]) [pg/mL]	inhibition at 3 µM (T47D [14]) [%]	Activity (T47D [15])	IC50 [16] [nM]	inhibition (T47D [17]) [%]
CC[C@H]1CN2CCc3cc(OC)c(OC)cc3[C@@H]2C[C@@H]1C[C@@H]1NCCc2cc(O)c(O)cc21	inactive	inactive	inactive	Active	inactive	inactive	–	–	–	–	–	–	–	–	–	–	–
C[C@@H]1C[C@@H]([C@H](O)CC2CC(=O)NC(=O)C2)C(=O)[C@@H](C)C1 [CYCLOHEXIMIDE]	–	inactive	–	–	inactive	inactive	36	Active	Active	43	–	–	–	–	–	–	–
CC[C@H]1CN2CCc3cc(OC)c(OC)cc3[C@@H]2C[C@@H]1C[C@H]1NCCc2cc(OC)c(OC)cc21 [EMETINE]	–	Active	–	–	inactive	inactive	–	Active	–	–	inactive	69	58.8	–	–	–	–
CC[C@H]1CN2CCc3cc(OC)c(OC)cc3[C@@H]2C[C@@H]1C[C@@H]1NCCc2cc(O)c(OC)cc21 [ISOCEPHAELINE]	–	inactive	–	–	inactive	inactive	–	–	–	–	–	–	–	69	Active	1100	–
CC[C@H]1CN2CCc3cc(O)c(OC)cc3[C@@H]2C[C@@H]1C[C@@]1(O)NCCc2cc(O)c(OC)cc21 [KLUGINE]	–	inactive	–	Active	inactive	inactive	–	Active	–	–	inactive	–	–	–	–	200	56
